Measured values: ChEMBL document CHEMBL2146464, “Structure-activity relationship study of nitrosopyrimidines acting as antifungal agents” (Bioorg Med Chem, 2012)
≈ marks a conversion by molar mass, not a printed value. Calls of active or inactive are those of the source. The calls are words filed in the database; no cut-off is given here.

Experiments:
Aspergillus fumigatus = test: Antifungal activity against Aspergillus fumigatus ATCC 26934 at 0.98 to 250 ug/mL by NCCLS broth microdilution method; assay type: functional, organism-based
Method in brief: (§1)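 MIC by broth microdilution per NCCLS M27-A3/M38-A2 in RPMI-1640 buffered to pH 7.0 with MOPS. Twofold dilutions from 250–0.98 µg/mL, final DMSO ≤1%. Inoculum 1–5 × 10³ CFU/mL. Incubated in a moist dark chamber, 30 °C for Aspergillus and 28–30 °C for dermatophytes. Read visually when control growth allowed. Endpoint is the lowest concentration giving total inhibition of visible growth (MIC100).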

Candida albicans [1] = test: Antifungal activity against Candida albicans ATCC 10231 assessed as growth inhibition at 15.6 ug/mL after 24 hrs by microplate reader analysis; assay type: functional; settings: ATCC 10231, 24 h, read-out: GI
Method in brief: (§2)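 96-well RPMI-1640 wells with compound at final 250–0.98 µg/mL (DMSO ≤1%). Inoculum 100 µL, 1–5 × 10³ CFU/mL, 200 µL final. Each well includes growth (DMSO, no compound) and sterility controls. % inhibition = 100 − (CTW−SCW)/(GCW−SCW) × 100, run in duplicate.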

Cryptococcus neoformans [2] = test: Antifungal activity against Cryptococcus neoformans ATCC 32264 assessed as growth inhibition at 125 ug/mL after 48 hrs by microplate reader analysis; assay type: functional; settings: ATCC 32264, 48 h, read-out: GI
Method in brief: (§3)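 Microplate growth-inhibition assay in RPMI-1640, compound at final 250–0.98 µg/mL (DMSO ≤1%). Inoculum 1–5 × 10³ CFU/mL. Sterility and DMSO growth controls included. Percent inhibition is computed from blank-corrected OD relative to the growth control, tested in duplicate.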

Candida albicans [3] = test: Antifungal activity against Candida albicans ATCC 10231 assessed as growth inhibition at 7.8 ug/mL after 24 hrs by microplate reader analysis; assay type: functional; settings: ATCC 10231, 24 h, read-out: GI; method in brief: as §2
[4] = Acute toxicity in bony fish assessed as mortality at 3 ug/mL after 96 hrs; settings: actinopterygii; read-out: Activity
Method in brief: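 Guppy (Poecilia reticulata) acute static exposure: 10 fish per concentration in 2 L wide-mouthed jars holding the test solution. Compounds were added from […] to give the final concentrations. Dead fish were counted and removed every 24 h, with general condition noted; percentage mortality was scored at 96 h. Two experiments, each in triplicate.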

Aspergillus flavus = test: Antifungal activity against Aspergillus flavus ATCC 9170 at 0.98 to 250 ug/mL by NCCLS broth microdilution method; assay type: functional, organism-based; method in brief: as §1
Cryptococcus neoformans [5] = test: Fungicidal activity against Cryptococcus neoformans ATCC 32264 at 0.98 to 250 ug/mL after 48 hrs by agar plate dilution method; assay type: functional, organism-based
Method in brief: (§4)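 MFC: after the microdilution MIC, material from each clear well was plated onto RPMI-1640 agar buffered with MOPS. Plates incubated at 30 °C and read after 48 h. MFC is the lowest concentration giving total inhibition of visible growth.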

Cryptococcus neoformans [6] = test: Antifungal activity against Cryptococcus neoformans ATCC 32264 after 48 hrs by microplate reader analysis; assay type: functional; settings: ATCC 32264, 48 h; method in brief: as §3
Nannizzia gypsea = test: Antifungal activity against Microsporum gypseum CCC 115 at 0.98 to 250 ug/mL by NCCLS broth microdilution method; assay type: functional, organism-based; method in brief: as §1
Candida albicans [7] = test: Antifungal activity against Candida albicans ATCC 10231 assessed as growth inhibition at 250 ug/mL after 24 hrs by microplate reader analysis; assay type: functional; settings: ATCC 10231, 24 h, read-out: GI; method in brief: as §2
Candida tropicalis [8] = test: Antifungal activity against Candida tropicalis assessed as growth inhibition at 7.8 ug/mL by microplate reader analysis; assay type: functional; settings: read-out: GI
Cryptococcus neoformans [9] = test: Antifungal activity against Cryptococcus neoformans ATCC 32264 after 48 hrs by NCCLS broth microdilution method; assay type: functional; settings: ATCC 32264, 48 h, read-out: MIC100
Method in brief: (§5)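 Yeast MIC by NCCLS M27-A3 broth microdilution in RPMI-1640 buffered to pH 7.0 with MOPS. Twofold dilutions of 250–0.98 µg/mL, final DMSO ≤1%. Inoculum 1–5 × 10³ CFU/mL. Incubated at 30 °C in a moist dark chamber. Read visually at 48 h. MIC100 is the lowest concentration with no visible growth versus drug-free control.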

Candida tropicalis [10] = test: Antifungal activity against Candida tropicalis after 48 hrs by NCCLS broth microdilution method; assay type: functional; settings: read-out: MIC100; method in brief: as §5
Candida tropicalis [11] = test: Antifungal activity against Candida tropicalis assessed as growth inhibition at 3.9 ug/mL by microplate reader analysis; assay type: functional; settings: read-out: GI
Cryptococcus neoformans [12] = test: Antifungal activity against Cryptococcus neoformans ATCC 32264 assessed as growth inhibition at 7.8 ug/mL after 48 hrs by microplate reader analysis; assay type: functional; settings: ATCC 32264, 48 h, read-out: GI; method in brief: as §3
[13] = system: Trichophyton mentagrophytes; test: Antifungal activity against Trichophyton mentagrophytes ATCC 9972 at 0.98 to 250 ug/mL by NCCLS broth microdilution method; assay type: functional, organism-based; method in brief: as §1
Candida tropicalis [14] = test: Antifungal activity against Candida tropicalis by microplate reader analysis; assay type: functional
Cryptococcus neoformans [15] = test: Antifungal activity against Cryptococcus neoformans ATCC 32264 assessed as growth inhibition at 3.9 ug/mL after 48 hrs by microplate reader analysis; assay type: functional; settings: ATCC 32264, 48 h, read-out: GI; method in brief: as §3
Trichophyton rubrum = test: Antifungal activity against Trichophyton rubrum CCC 110 at 0.98 to 250 ug/mL by NCCLS broth microdilution method; assay type: functional, organism-based; method in brief: as §1
Candida tropicalis [16] = test: Antifungal activity against Candida tropicalis assessed as growth inhibition at 31.25 ug/mL by microplate reader analysis; assay type: functional; settings: read-out: GI
Cryptococcus neoformans [17] = test: Antifungal activity against Cryptococcus neoformans ATCC 32264 assessed as growth inhibition at 15.6 ug/mL after 48 hrs by microplate reader analysis; assay type: functional; settings: ATCC 32264, 48 h, read-out: GI; method in brief: as §3
Candida tropicalis [18] = test: Antifungal activity against Candida tropicalis assessed as growth inhibition at 250 ug/mL by microplate reader analysis; assay type: functional; settings: read-out: GI
Cryptococcus neoformans [19] = test: Antifungal activity against Cryptococcus neoformans ATCC 32264 assessed as growth inhibition at 31.25 ug/mL after 48 hrs by microplate reader analysis; assay type: functional; settings: ATCC 32264, 48 h, read-out: GI; method in brief: as §3
Candida albicans [20] = test: Fungicidal activity against Candida albicans ATCC 10231 at 0.98 to 250 ug/mL after 48 hrs by agar plate dilution method; assay type: functional, organism-based; method in brief: as §4
Cryptococcus neoformans [21] = test: Antifungal activity against Cryptococcus neoformans ATCC 32264 assessed as growth inhibition at 62.5 ug/mL after 48 hrs by microplate reader analysis; assay type: functional; settings: ATCC 32264, 48 h, read-out: GI; method in brief: as §3
Candida albicans [22] = test: Antifungal activity against Candida albicans ATCC 10231 assessed as growth inhibition at 3.9 ug/mL after 24 hrs by microplate reader analysis; assay type: functional; settings: ATCC 10231, 24 h, read-out: GI; method in brief: as §2
Candida tropicalis [23] = test: Antifungal activity against Candida tropicalis assessed as growth inhibition at 62.5 ug/mL by microplate reader analysis; assay type: functional; settings: read-out: GI
Candida albicans [24] = test: Antifungal activity against Candida albicans ATCC 10231 assessed as growth inhibition at 62.5 ug/mL after 24 hrs by microplate reader analysis; assay type: functional; settings: ATCC 10231, 24 h, read-out: GI; method in brief: as §2
Candida albicans [25] = test: Antifungal activity against Candida albicans ATCC 10231 after 24 hrs by microplate reader analysis; assay type: functional; settings: ATCC 10231, 24 h; method in brief: as §2
Cryptococcus neoformans [26] = test: Antifungal activity against Cryptococcus neoformans ATCC 32264 assessed as growth inhibition at 250 ug/mL after 48 hrs by microplate reader analysis; assay type: functional; settings: ATCC 32264, 48 h, read-out: GI; method in brief: as §3
Candida tropicalis [27] = test: Antifungal activity against Candida tropicalis assessed as growth inhibition at 15.6 ug/mL by microplate reader analysis; assay type: functional; settings: read-out: GI
Candida albicans [28] = test: Antifungal activity against Candida albicans ATCC 10231 assessed as growth inhibition at 125 ug/mL after 24 hrs by microplate reader analysis; assay type: functional; settings: ATCC 10231, 24 h, read-out: GI; method in brief: as §2
Candida tropicalis [29] = test: Antifungal activity against Candida tropicalis assessed as growth inhibition at 125 ug/mL by microplate reader analysis; assay type: functional; settings: read-out: GI
Candida tropicalis [30] = test: Fungicidal activity against Candida tropicalis at 0.98 to 250 ug/mL after 48 hrs by agar plate dilution method; assay type: functional, organism-based; method in brief: as §4
Aspergillus niger = test: Antifungal activity against Aspergillus niger ATCC 9029 at 0.98 to 250 ug/mL by NCCLS broth microdilution method; assay type: functional, organism-based; method in brief: as §1
Candida albicans [31] = test: Antifungal activity against Candida albicans ATCC 10231 after 48 hrs by NCCLS broth microdilution method; assay type: functional; settings: ATCC 10231, 48 h, read-out: MIC100; method in brief: as §5
Candida albicans [32] = test: Antifungal activity against Candida albicans ATCC 10231 assessed as growth inhibition at 31.25 ug/mL after 24 hrs by microplate reader analysis; assay type: functional; settings: ATCC 10231, 24 h, read-out: GI; method in brief: as §2

COc1nc(N)nc2c1ncn2C12CC3CC(CC(C3)C1)C2
Activity (Aspergillus fumigatus): inactive | inhibition of growth at 15.6 µg/mL (Candida albicans [1]): 34.3% | inhibition of growth at 125 µg/mL (Cryptococcus neoformans [2]): 88% | inhibition of growth at 7.8 µg/mL (Candida albicans [3]): 23.2% | mortality at 96 h, 3 ug/mL [4]: 0% | Activity (Aspergillus flavus): inactive | Activity (Cryptococcus neoformans [5]): inactive | MIC50 (Cryptococcus neoformans [6]): 31.2 µg/mL (≈ 104 µM) | Activity (Nannizzia gypsea): inactive | inhibition of growth at 250 µg/mL (Candida albicans [7]): 100% | inhibition of growth at 7.8 µg/mL (Candida tropicalis [8]): 34.5% | MIC (Cryptococcus neoformans [9]): 250 µg/mL (≈ 835 µM) | MIC (Candida tropicalis [10]): 250 µg/mL (≈ 835 µM) | inhibition of growth at 3.9 µg/mL (Candida tropicalis [11]): 36.4% | inhibition of growth at 7.8 µg/mL (Cryptococcus neoformans [12]): 9.5% | Activity [13]: inactive | MIC50 (Candida tropicalis [14]): 62.5 µg/mL (≈ 209 µM) | inhibition of growth at 3.9 µg/mL (Cryptococcus neoformans [15]): 0% | Activity (Trichophyton rubrum): inactive | inhibition of growth at 31.25 µg/mL (Candida tropicalis [16]): 47.3% | inhibition of growth at 15.6 µg/mL (Cryptococcus neoformans [17]): 39.2% | inhibition of growth at 250 µg/mL (Candida tropicalis [18]): 100% | inhibition of growth at 31.25 µg/mL (Cryptococcus neoformans [19]): 56.9% | Activity (Candida albicans [20]): inactive | inhibition of growth at 62.5 µg/mL (Cryptococcus neoformans [21]): 51.1% | inhibition of growth at 3.9 µg/mL (Candida albicans [22]): 29.3% | inhibition of growth at 62.5 µg/mL (Candida tropicalis [23]): 53.3% | inhibition of growth at 62.5 µg/mL (Candida albicans [24]): 43.4% | MIC50 (Candida albicans [25]): 62.5 µg/mL (≈ 209 µM) | inhibition of growth at 250 µg/mL (Cryptococcus neoformans [26]): 100% | inhibition of growth at 15.6 µg/mL (Candida tropicalis [27]): 41.5% | inhibition of growth at 125 µg/mL (Candida albicans [28]): 86.8% | inhibition of growth at 125 µg/mL (Candida tropicalis [29]): 81.2% | Activity (Candida tropicalis [30]): inactive | Activity (Aspergillus niger): inactive | MIC (Candida albicans [31]): 250 µg/mL (≈ 835 µM) | inhibition of growth at 31.25 µg/mL (Candida albicans [32]): 38.9%
